From ChEMBL document CHEMBL3259541, “Synthesis and biological evaluation of antimetastatic agents predicated upon dihydromotuporamine C and its carbocyclic derivatives” (J Med Chem, 2014)
Calls of active or inactive are those of the source. The calls are words filed in the database; no cut-off is given here.

Experiments:
Mus musculus [1] = assay: Toxicity in immune-compromised mouse assessed as adverse event at 2.66 mg/kg,ip 5 days per week for 2 weeks; format: organism-based; design: dose 2.66 mg/kg; details: in vivo
L3.6pl [2] = assay: Antimetastatic activity against human L3.6PL cells injected into pancreas of immune-compromised mouse assessed as liver micrometastasis at 2.66 mg/kg,ip 5 days per week for 2 weeks after 7 days of tumor cells inoculation by microscopically; format: functional, organism-based; design: dose 2.66 mg/kg
Outline: (§1)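 Nu/nu mice engrafted with human L3.6pl pancreatic tumor cells; vehicle or compound given ip 5 days/week for 2 weeks (10 injections; 2.50 mg/kg for one agent, 2.66 mg/kg equimolar for the other), n=7 per group. Livers collected at termination; micrometastasis incidence and size scored macroscopically and on sections by H&E, human Ki67 and human cytokeratin-18 immunohistochemistry.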

L3.6pl [3] = assay: Effect on intracellular ceramide population in human L3.6PL cells assessed as sphingomyelin N22:1 level measured as contribution to total ceramide population at 0.6 uM after 48 hrs incubation by mass spectrometry analysis (reference value: 6.5%); format: functional
L3.6pl [4] = assay: Effect on intracellular ceramide population in human L3.6PL cells assessed as sphingomyelin N18:1 level measured per mg of protein at 0.6 uM after 48 hrs incubation by mass spectrometry analysis (reference value: 0.08 +/- 0.02 nmol); format: functional
L3.6pl [5] = assay: Effect on intracellular ceramide population in human L3.6PL cells assessed as sphingomyelin N19:0 level measured per mg of protein at 0.6 uM after 48 hrs incubation by mass spectrometry analysis (reference value: 0.01 +/- 0.01 nmol); format: functional
L3.6pl [6] = assay: Effect on intracellular ceramide population in human L3.6PL cells assessed as sphingomyelin N20:1 level measured per mg of protein at 0.6 uM after 48 hrs incubation by mass spectrometry analysis (reference value: 0.04 +/- 0.01 nmol); format: functional
CHO = assay: Cytotoxicity against CHO cells assessed as cell growth after 48 hrs incubation by MTS assay in presence of 1 mM aminoguanidine; format: cell-based; details: Cricetulus griseus
Outline: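 CHO and polyamine-transport-deficient CHO-MG* cells pretreated 24 h with 1 mM aminoguanidine, then exposed to compound for 48 h at 37 °C. Triplicate. IC50 taken as 50% growth inhibition. PTS selectivity expressed as the CHO-MG*/CHO IC50 ratio.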

L3.6pl [7] = assay: Antimigratory activity against human L3.6PL cells assessed as cell migration inhibition after 48 hrs incubation by wound healing assay in presence of 250 uM aminoguanidine treated 24 hrs prior compound addition; format: functional, cell-based
L3.6pl [8] = assay: Antimetastatic activity against human L3.6PL cells injected into pancreas of immune-compromised mouse assessed as liver micrometastasis at 2.66 mg/kg,ip 5 days per week for 2 weeks after 7 days of tumor cells inoculation by Hematoxylin and eosin staining
L3.6pl [9] = assay: Antimetastatic activity against human L3.6PL cells injected into pancreas of immune-compromised mouse assessed as liver micrometastasis at 2.66 mg/kg,ip 5 days per week for 2 weeks after 7 days of tumor cells inoculation by human Ki67 immunohistochemical staining
[10] = Toxicity in immune-compromised mouse compound treated ip 5 days per week for 2 weeks; format: organism-based; details: in vivo
Mus musculus [11] = assay: Toxicity in immune-compromised mouse assessed as adverse event at 2.5 mg/kg,ip 5 days per week for 2 weeks; format: organism-based; design: dose 2.5 mg/kg; details: in vivo
L3.6pl [12] = assay: Antimetastatic activity against human L3.6PL cells injected into pancreas of immune-compromised mouse assessed as liver micrometastasis at 2.5 mg/kg,ip 5 days per week for 2 weeks after 7 days of tumor cells inoculation by microscopically; format: functional, organism-based; design: dose 2.5 mg/kg; outline: as §1
L3.6pl [13] = assay: Effect on intracellular ceramide population in human L3.6PL cells assessed as ceramide N22:1 level measured as contribution to total ceramide population at 0.6 uM after 48 hrs incubation by mass spectrometry analysis relative to untreated control
L3.6pl [14] = assay: Antimetastatic activity against human L3.6PL cells injected into pancreas of immune-compromised mouse assessed as liver micrometastasis at 2.5 mg/kg,ip 5 days per week for 2 weeks after 7 days of tumor cells inoculation by Hematoxylin and eosin staining
L3.6pl [15] = assay: Antimetastatic activity against human L3.6PL cells injected into pancreas of immune-compromised mouse assessed as liver micrometastasis at 2.5 mg/kg,ip 5 days per week for 2 weeks after 7 days of tumor cells inoculation by human Ki67 immunohistochemical staining

Structure (SMILES)	Activity (Mus musculus [1])	Activity (L3.6pl [2])	Activity (L3.6pl [3]) [%]	Activity (L3.6pl [4]) [nmol]	Activity (L3.6pl [5]) [nmol]	Activity (L3.6pl [6]) [nmol]	IC50 (CHO) [µM]	inhibition (L3.6pl [7])	Activity (L3.6pl [8])	Activity (L3.6pl [9])	MTD at 2 weeks [10] [mg/kg]	Activity (Mus musculus [11])	Activity (L3.6pl [12])	fold change (FC) (L3.6pl [13])	Activity (L3.6pl [14])	Activity (L3.6pl [15])
Cl.NCCCNCCCNCC1CCCCCCCCCCCCCC1	Non-toxic	Active	4.6	0.14	0.02	0.05	82.9	Dose-dependent effect	Active	Active	–	–	–	–	–	–
Cl.NCCCNCCCN1CCCCCCCCCCCCCC1	–	–	18.6	0.13	0.02	0.04	2.9	–	–	–	2.5	Non-toxic	inactive	2.8	inactive	inactive
